Measurements taken from ChEMBL document CHEMBL1667838, “Spirodiketopiperazine-based CCR5 antagonist: discovery of an antiretroviral drug candidate” (Bioorg Med Chem Lett, 2011).
In brackets after ≈: the same amount, converted by molar mass.

How the values were obtained:
Rattus norvegicus [1] = experiment: (§1) AUC in rat at 10 mg/kg, po; format: ADME, organism-based, Plasma; design: dose 10 mg/kg, route oral; settings: in vivo
Cytochrome P450 2D6 = Cytochrome P450 2D6 (Homo sapiens, UniProt P10635); experiment: Inhibition of CYP2D6; format: ADME
Outline: (§2)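 Inhibition tested separately against P450 isoforms 2C9, 2D6 and 3A4, with test concentrations up to 30 μM.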

[2] = Cmax in rat at 10 mg/kg, po; format: ADME, organism-based; design: dose 10 mg/kg, route oral; settings: in vivo
[3] = Half life in rat at 3 mg/kg, iv; format: ADME, organism-based; design: dose 3 mg/kg, route intravenous; settings: in vivo
Rattus norvegicus [4] = experiment: (§3) AUC in rat at 3 mg/kg, iv; format: ADME, organism-based, Plasma; design: dose 3 mg/kg, route intravenous; settings: in vivo
Outline: (§4)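 Single-dose oral and intravenous administration in rats. Plasma PK parameters were derived from these dosings: clearance and Vss after iv dosing, and Cmax and AUC after oral dosing.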

[5] = Half life in rat at 10 mg/kg, po; format: ADME, organism-based; design: dose 10 mg/kg, route oral; settings: in vivo; outline: as §4
[6] = Clearance in rat at 3 mg/kg, iv; format: ADME, organism-based; design: dose 3 mg/kg, route intravenous; settings: in vivo
Cytochrome P450 2C9 = Cytochrome P450 2C9 (Homo sapiens, UniProt P11712); experiment: Inhibition of CYP2C9; format: ADME; outline: as §2
Cytochrome P450 3A4 [7] = molecular target: T1, Cytochrome P450 3A4 (Homo sapiens, UniProt P08684); experiment: Inhibition of CYP3A4; format: ADME; outline: as §2
Rattus norvegicus [8] = experiment: (§5) Oral bioavailability in rat at 10 mg/kg; format: ADME, organism-based; settings: in vivo; outline: as §4
[9] = as §1; format: ADME, organism-based, Plasma; design: dose 10 mg/kg, route oral; settings: plasma
[10] = Solubility of the compound; format: physicochemical
Outline: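 Kinetic aqueous solubility, determined at pH 6.8 and reported in […].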

Caco-2 = experiment: Permeability across human Caco2 cell membrane; format: ADME, cell-based
[11] = as §3; format: ADME, organism-based, Plasma; design: dose 3 mg/kg, route intravenous; settings: plasma; outline: as §4
[12] = as §5; format: ADME, organism-based; settings: in vivo; outline: as §4
[13] = system: Human immunodeficiency virus 1; experiment: Antiviral activity against multidrug-resistant R5 tropic HIV1 MM infected in human PBMC assessed as inhibition of […] antigen expression; format: functional, organism-based; settings: Human immunodeficiency virus 1, MM
[14] = system: Human immunodeficiency virus 1; experiment: Antiviral activity against R5 tropic HIV1 Ba-L infected in human PBMC assessed as inhibition of […] antigen expression; format: functional, organism-based; settings: Human immunodeficiency virus 1, Ba-L
Cytochrome P450 3A4 [15] = molecular target: T1, Cytochrome P450 3A4; experiment: Inhibition of CYP3A4 upto 30 uM; format: ADME; outline: as §2
[16] = molecular target: C-C chemokine receptor type 5 (Homo sapiens, UniProt P51681); experiment: Antagonist activity at human CCR5 expressed in CHO cells assessed as inhibition of MIP-1alpha-induced calcium mobilization Ca assay; format: functional, cell-based
[17] = Aqueous solubility of the compound at pH 6.8; format: physicochemical; settings: buffer
Outline: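 Kinetic aqueous solubility at pH 6.8, reported in μg/mL.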

T1 sequence (P08684 whole entry): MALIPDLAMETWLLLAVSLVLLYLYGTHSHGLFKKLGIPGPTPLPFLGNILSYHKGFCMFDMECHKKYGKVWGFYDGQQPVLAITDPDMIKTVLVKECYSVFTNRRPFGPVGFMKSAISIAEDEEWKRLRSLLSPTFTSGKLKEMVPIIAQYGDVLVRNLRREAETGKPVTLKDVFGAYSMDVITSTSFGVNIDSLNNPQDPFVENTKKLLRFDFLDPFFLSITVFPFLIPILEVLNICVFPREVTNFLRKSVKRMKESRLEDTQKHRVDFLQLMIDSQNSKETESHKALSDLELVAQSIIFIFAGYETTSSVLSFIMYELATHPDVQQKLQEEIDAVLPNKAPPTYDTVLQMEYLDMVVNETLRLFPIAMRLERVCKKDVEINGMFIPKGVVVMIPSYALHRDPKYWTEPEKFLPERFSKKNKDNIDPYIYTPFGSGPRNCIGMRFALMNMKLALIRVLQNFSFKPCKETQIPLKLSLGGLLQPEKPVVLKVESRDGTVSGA
Cytochrome P450 2D6, sequence (P10635 whole entry, canonical isoform): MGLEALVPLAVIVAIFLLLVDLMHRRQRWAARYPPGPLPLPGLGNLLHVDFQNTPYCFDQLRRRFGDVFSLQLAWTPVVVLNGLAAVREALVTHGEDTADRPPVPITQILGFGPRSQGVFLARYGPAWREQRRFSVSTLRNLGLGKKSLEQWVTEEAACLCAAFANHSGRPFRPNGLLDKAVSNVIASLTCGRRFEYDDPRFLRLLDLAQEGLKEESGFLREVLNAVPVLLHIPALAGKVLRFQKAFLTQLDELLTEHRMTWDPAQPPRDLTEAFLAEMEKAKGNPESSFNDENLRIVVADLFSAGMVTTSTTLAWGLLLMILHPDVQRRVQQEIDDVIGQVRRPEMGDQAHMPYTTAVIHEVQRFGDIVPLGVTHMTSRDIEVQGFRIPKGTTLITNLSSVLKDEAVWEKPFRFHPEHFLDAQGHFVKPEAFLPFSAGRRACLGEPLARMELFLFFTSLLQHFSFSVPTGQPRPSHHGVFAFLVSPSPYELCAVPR
Cytochrome P450 2C9, sequence (P11712 whole entry): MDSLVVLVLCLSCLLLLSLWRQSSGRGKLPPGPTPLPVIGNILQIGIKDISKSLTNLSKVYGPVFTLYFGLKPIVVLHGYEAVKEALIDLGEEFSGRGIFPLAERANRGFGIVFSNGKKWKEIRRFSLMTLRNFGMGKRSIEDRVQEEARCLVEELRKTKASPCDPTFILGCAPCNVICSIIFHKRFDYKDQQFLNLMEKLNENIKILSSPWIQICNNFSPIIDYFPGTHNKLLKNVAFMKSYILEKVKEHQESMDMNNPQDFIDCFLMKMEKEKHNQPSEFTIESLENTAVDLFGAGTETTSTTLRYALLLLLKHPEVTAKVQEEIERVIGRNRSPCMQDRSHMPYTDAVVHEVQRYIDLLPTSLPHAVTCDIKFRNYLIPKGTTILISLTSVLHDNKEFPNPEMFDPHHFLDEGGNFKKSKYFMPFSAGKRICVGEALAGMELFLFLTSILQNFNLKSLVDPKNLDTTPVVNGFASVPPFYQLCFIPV
C-C chemokine receptor type 5, sequence (P51681 whole entry): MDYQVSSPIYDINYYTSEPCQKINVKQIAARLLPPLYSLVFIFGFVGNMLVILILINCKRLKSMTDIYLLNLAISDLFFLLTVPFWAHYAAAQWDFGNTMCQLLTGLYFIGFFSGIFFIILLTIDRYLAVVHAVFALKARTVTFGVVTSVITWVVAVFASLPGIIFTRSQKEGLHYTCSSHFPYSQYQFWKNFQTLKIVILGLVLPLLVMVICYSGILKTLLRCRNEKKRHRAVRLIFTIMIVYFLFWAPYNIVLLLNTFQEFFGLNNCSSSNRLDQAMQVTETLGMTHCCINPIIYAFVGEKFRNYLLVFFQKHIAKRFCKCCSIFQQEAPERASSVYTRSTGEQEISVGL

| SMILES | IC50 (Cytochrome P450 2D6) [µM] | Cmax [2] [ng/mL] | half-life [5] [min] | IC50 (Cytochrome P450 2C9) [µM] | IC50 (Cytochrome P450 3A4 [7]) [µM] | AUC [9] [ng·h/mL] | solubility [10] [µM] | bioavailability [12] [%] | also measured |
| --- | --- | --- | --- | --- | --- | --- | --- | --- | --- |
| CCCCN1C(=O)[C@H](CC2CCCCC2)NC(=O)C12CCN(Cc1ccc(Oc3ccc(C(=O)O)cc3)cc1)CC2.Cl | > 30 | 2400 | 48.4 | 8.8 | 24.9 |  |  |  | AUC (Rattus norvegicus [1]): 10532 ng·h/mL; half-life [3]: 11.1 min; AUC (Rattus norvegicus [4]): 3091 ng·h/mL; clearance [6]: 16 mL/min/kg; F (Rattus norvegicus [8]): 34% |
| CCCCN1C(=O)[C@@H]([C@@H](O)C2CCCCC2)NC(=O)C12CCN(Cc1ccc(Oc3ccc(C(=O)O)cc3)cc1)CC2.Cl | > 30 | 70 | 35.2 | 18 | > 30 | 67.5 | 81 |  |  |
| CCCCN1C(=O)[C@H]([C@H](O)C2CCCCC2)NC(=O)C12CCN(Cc1ccc(Oc3ccc(C(=O)O)cc3)cc1)CC2 | > 30 | 280 | 14.4 | > 30 | > 30 | 126 | 85 (≈ 49.1 µg/mL) |  | permeability (Caco-2): 1.6 ×10⁻⁶ cm/s |
| CCCCN1C(=O)[C@H]([C@@H](O)C2CCCCC2)NC(=O)C12CCN(Cc1ccc(Oc3ccc(C(=O)O)cc3)cc1)CC2.Cl | > 30 | 260 | 19.2 | > 30 | > 30 | 213 | 80 | 6.5 | half-life [3]: 16.2 min; AUC [11]: 988 ng·h/mL; clearance [6]: 50.9 mL/min/kg; permeability (Caco-2): 2.1 ×10⁻⁶ cm/s |
| Cc1ccc(-c2ccc3c(c2)C=C(C(=O)Nc2ccc(C[N+](C)(C)C4CCOCC4)cc2)CCC3)cc1 |  |  |  |  |  |  |  |  | IC50 [13]: 0.014 µM; IC50 [14]: 0.028 µM |
| CCCCN1C(=O)[C@@H]([C@H](O)C2CCCCC2)NC(=O)C12CCN(Cc1ccc(Oc3ccccc3)cc1)CC2.Cl | 9.8 |  |  | 3.7 | > 30 |  |  |  | inhibition (INH) (Cytochrome P450 3A4 [15]): Not Active |
| CCCCN1C(=O)[C@@H]([C@H](O)C(C)C)NC(=O)C12CCN(Cc1ccc(Oc3ccccc3)cc1)CC2 | > 30 |  |  | > 30 | > 30 |  |  |  | IC50 [16]: 0.084 µM |
| Cc1c(O)cccc1C(=O)N[C@@H](CSc1ccccc1)[C@H](O)CN1C[C@H]2CCCC[C@H]2C[C@H]1C(=O)NC(C)(C)C |  |  |  |  |  |  |  |  | IC50 [13]: > 1 µM |
| CCCCN1C(=O)C(CC2CCCCC2)NC(=O)C12CCN(Cc1ccc(Oc3ccccc3)cc1)CC2.Cl (racemic) | 7.8 |  | 103 | 5.5 |  |  |  | 1.9 | AUC (Rattus norvegicus [4]): 400 ng·h/mL; solubility [17]: < 0.2 µg/mL |
| CCCCN1C(=O)C(CC(C)C)NC(=O)C12CCN(Cc1ccc(Oc3ccccc3)cc1)CC2.Cl (racemic) | 4.6 |  | 75.7 | 5.9 | 19.7 |  |  | 1.3 | AUC (Rattus norvegicus [4]): 372 ng·h/mL |
| CCCCN1C(=O)[C@@H]([C@H](O)C2CCCCC2)NC(=O)C12CCN(Cc1ccc(Oc3ccc(C(=O)O)cc3)cc1)CC2.Cl [APLAVIROC HYDROCHLORIDE] | > 30 | 2360 | 120 | > 30 | > 30 | 3420 | 70 | 23 | half-life [3]: 21.8 min; AUC [11]: 4400 ng·h/mL; clearance [6]: 11.3 mL/min/kg; permeability (Caco-2): 3.8 ×10⁻⁶ cm/s |
| COC[C@@H](c1ccc(C(F)(F)F)cc1)N1CCN(C2(C)CCN(C(=O)c3c(C)ncnc3C)CC2)C[C@@H]1C [VICRIVIROC] |  |  |  |  |  |  |  |  | IC50 [13]: 0.003 µM; IC50 [14]: 0.004 µM |
